Screening results as filed in PubChem.
Hits are enriched below; roughly 4.7% of the tested compounds scored in any of these assays.
697 NFkB inh – inhibitors of PMA/ionomycin-induced NF-kB reporter, 697 cells, primary screen, B-cell NF-kB inhibitor project, cell-based, luminescence, uHTS | 697 B-cell NF-kB luciferase reporter, 16 h | inhibition, % at 4 µM | 0.33% of 330,000 active | AID 435022, 2010; in the data active = inhibition above about 35%
VIM-2 inhibitor – VIM-2 metallo-beta-lactamase inhibitors, primary screen, biochemical, epi-absorbance readout, Pseudomonas aeruginosa enzyme | purified VIM-2, nitrocefin hydrolysis, epi-absorbance fluorescence | inhibition, % at 5.6 µM | 0.89% of 290,000 active | AID 1527, 2009;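 active = inhibition above the mean of all tested compounds plus 3 SD, cutoff set per screening run, cut at about 7.5% in these data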;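 note: red hydrolysis product quenches plate fluorescence so inhibitors raise well fluorescence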
Jurkat NFkB inh – inhibitors of induced NF-kB luciferase reporter, primary screen, TCR NF-kB activation inhibitor project, cell-based, luminescence, uHTS; Jurkat, PMA/ionomycin-induced NF-kB luciferase reporter; inhibition, % at 4 µM; 0.53% of 330,000 active; in the data active = inhibition above about 50%
IMP-1 inhibitor – IMP-1 metallo-beta-lactamase inhibitors, primary screen, biochemical, epi-absorbance readout, Pseudomonas aeruginosa enzyme. metallo-beta-lactamase IMP-1 (Pseudomonas aeruginosa). purified IMP-1, nitrocefin hydrolysis, epi-absorbance fluorescence. inhibition, % at 5.6 µM. 0.45% of 290,000 active;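 active = inhibition above the mean plus 3 SD of all compounds in the same screening run, cut at about 4.5% in these data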
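Assay system: purified recombinant IMP-1 beta-lactamase. Input: IMP-1 0.2 nM before substrate addition. Buffer or medium: Zinc- and detergent-supplemented HEPES buffer, pH 7.1. Schedule: 25 °C, 15 min preincubation, 25 min reaction. Signal: Epi-absorbance fluorescence, 480 nm excitation, 530 nm emission. Evaluation: percent inhibition from optical density relative to buffer-blank wells.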
aSyn UTR inh – MLPCN primary screen, SNCA 5' untranslated region; alpha-synuclein 5'UTR reporter, inhibitor activity; inhibition, % (tested at 7.5 µM); 0.82% of 300,000 active; in the data active = inhibition above about 60%;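 note: H4 neuroglioblastoma cells stably carrying SNCA 5'UTR luciferase fusion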
Mdm2-MdmX inh – inhibitors of human Mdm2-MdmX association, primary screen, cell-based, luminescence, split luciferase, SaOS-2, uHTS; SaOS-2 split-luciferase Mdm2/MdmX complementation; 3% of 330,000 active; inhibition, % at 8 µM;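 active = inhibition of at least 50% at 8 µM in the primary screen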
Target sequence (O15151 whole entry, looked up): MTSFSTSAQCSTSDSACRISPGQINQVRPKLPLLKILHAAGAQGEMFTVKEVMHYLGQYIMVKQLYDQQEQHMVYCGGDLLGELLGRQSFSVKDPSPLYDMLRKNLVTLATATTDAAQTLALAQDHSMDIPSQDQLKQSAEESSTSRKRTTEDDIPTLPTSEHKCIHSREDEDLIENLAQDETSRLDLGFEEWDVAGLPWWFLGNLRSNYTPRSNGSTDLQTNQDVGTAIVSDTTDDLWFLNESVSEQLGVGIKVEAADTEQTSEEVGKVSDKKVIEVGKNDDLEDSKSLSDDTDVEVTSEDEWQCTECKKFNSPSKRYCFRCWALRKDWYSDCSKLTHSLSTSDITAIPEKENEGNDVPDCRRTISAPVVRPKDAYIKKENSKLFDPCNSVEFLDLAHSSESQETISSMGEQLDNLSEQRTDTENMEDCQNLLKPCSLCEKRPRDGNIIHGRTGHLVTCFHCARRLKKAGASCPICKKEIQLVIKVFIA
Target sequence (Q00987 whole entry, looked up): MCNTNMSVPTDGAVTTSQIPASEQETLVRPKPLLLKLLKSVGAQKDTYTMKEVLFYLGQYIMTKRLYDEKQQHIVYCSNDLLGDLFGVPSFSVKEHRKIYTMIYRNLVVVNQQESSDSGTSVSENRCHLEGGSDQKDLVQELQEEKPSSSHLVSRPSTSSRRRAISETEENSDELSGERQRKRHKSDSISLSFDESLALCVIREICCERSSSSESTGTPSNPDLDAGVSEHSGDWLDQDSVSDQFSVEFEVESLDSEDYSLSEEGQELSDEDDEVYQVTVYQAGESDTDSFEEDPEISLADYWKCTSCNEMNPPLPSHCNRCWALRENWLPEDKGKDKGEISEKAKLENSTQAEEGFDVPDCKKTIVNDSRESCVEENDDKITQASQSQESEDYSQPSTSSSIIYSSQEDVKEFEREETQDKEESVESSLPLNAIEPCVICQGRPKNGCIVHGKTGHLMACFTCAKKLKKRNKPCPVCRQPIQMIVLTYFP
Mdm2 MdmX conf – Mdm2-MdmX complex disruptors, retested hits, confirmation, luminescence, single concentration; shares compounds with Mdm2-MdmX inh; Mdm2-MdmX binding, luminescent assay; inhibition, % at 8 µM; 55% of 10,000 active; AID 489028, 2010; in the data active = inhibition above about 40%
Full FLuc ctr – full-length luciferase signal inhibition, confirmation, counter-screen for Mdm2/MdmX interaction inhibitor project, cell-based, single concentration, SaOS-2; inhibition, % at 8 µM; AID 504607, 2011; SaOS-2 full-length luciferase counterscreen, luminescence; shares compounds with Mdm2-MdmX inh; 77% of 6,200 active;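 active = mean inhibition at 8 µM reaching about 37%, which flags the compound as non-specific, limit read from the data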;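 note: p53-null SaOS-2 cells with luciferase driven by a doxycycline-inducible promoter; compound on cells about two nights before reading with doxycycline added after day one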
Each line names hits and unclear results; the compound was inactive in the other large screens (follow-up assays come after a bar, where shown).

CN(CC(=O)Nc1ccccc1Br)C(=O)C1CCN(C(=O)c2ccc(Cl)cc2)CC1	none
CCCc1ccc(NS(=O)(=O)c2c(C)oc(C)c2C(=O)OC)cc1	none
Cc1ccc(S(=O)(=O)N2CCN(C(=O)c3c(C)nn(-c4ccccc4)c3Cl)CC2)cc1	none
O=C1Nc2cccnc2N(C(=O)CCl)c2ccccc21	Mdm2-MdmX inh 68 | Mdm2 MdmX conf 50 | Full FLuc ctr inactive
CCCCCC(=O)N/N=C(\C)c1ccccn1	aSyn UTR inh 67, Mdm2-MdmX inh 61 | Mdm2 MdmX conf inactive
CCOc1ccc(CCNC(=O)COC(=O)COc2ccc(C(=O)CC)cc2)cc1OCC	none (no result: VIM-2 inhibitor, IMP-1 inhibitor)
COC(=O)C(C(=O)Nc1ccc(OC)cc1)C1CCCCCC1 (configuration not stated)	Mdm2-MdmX inh 56 | Mdm2 MdmX conf 40 | Full FLuc ctr 66
COc1cc(OC)cc(C(=O)NC(=S)Nc2cc3oc4ccccc4c3cc2OC)c1	Mdm2-MdmX inh 72 | Mdm2 MdmX conf inactive
CCC(=O)N1CCc2cc(S(=O)(=O)CCC(=O)NCc3cccc(OC)c3)ccc21	none
O=C(COc1ccc(Cl)cc1)NCc1nnc2c3ccccc3c(-c3ccccc3)nn12	none
COc1cccc(/C=C/C(=C2/C(=O)N(c3ccccc3)N=C2C)c2ccc(Br)cc2)c1OC	Mdm2-MdmX inh 59 | Mdm2 MdmX conf inactive
O=C(CSc1nnnn1-c1ccccc1)Nc1ncc(Cc2cccc(Cl)c2Cl)s1	Mdm2-MdmX inh 56 | Mdm2 MdmX conf inactive
CCc1ccn2cc(-c3ccc4c(c3)OCO4)nc2c1	aSyn UTR inh 107, Mdm2-MdmX inh 62 | Mdm2 MdmX conf 53 | Full FLuc ctr 92
COc1ccc(/C=N/NC(=O)c2csc(-n3nc(C)cc3C(F)(F)F)n2)cc1	Mdm2-MdmX inh 50 | Mdm2 MdmX conf 48 | Full FLuc ctr 70
CCC(=O)N(Cc1cc2ccccc2[nH]c1=O)c1ccccc1OC	none
Cc1nc(NCc2ccco2)c2c3c(sc2n1)CCC3	Mdm2-MdmX inh 71.7 | Mdm2 MdmX conf inactive
CC(Sc1cccc[n+]1[O-])c1ccccc1 (configuration not stated)	none
COc1ccc(/C=C/c2nc(N)nc(-c3ccccc3O)n2)cc1OC	Mdm2-MdmX inh 61 | Mdm2 MdmX conf 44 | Full FLuc ctr 84
COc1cc(S(=O)(=O)N2CCCN(C)CC2)ccc1NC(C)=O	none
COc1ccccc1NC(=O)c1ccccc1N(Cc1ccccc1)S(C)(=O)=O	none
CNC[C@H](Cc1ccccc1)NC[C@@H](Cc1cccc2ccccc12)NCCc1ccc(C)cc1	aSyn UTR inh 123, Mdm2-MdmX inh 100 | Mdm2 MdmX conf 86 | Full FLuc ctr 51
Cc1nn(C)c(C)c1/C=N/N=C1\CCC2C3CCc4cc(O)ccc4C3CCC12C (configuration not stated)	Mdm2-MdmX inh 57 | Mdm2 MdmX conf inactive
Cc1cc2nnc(SCC(=O)NC3CCCCC3)n2c(N)n1	none
Cc1cccc2sc(NC(=O)c3cc(S(=O)(=O)N(C)C)ccc3N3CCCC3)nc12	Mdm2-MdmX inh 64.7 | Mdm2 MdmX conf 69.8 | Full FLuc ctr 44.8
COc1ccc(-n2nc(C(=O)NCC(=O)Nc3ccccn3)c3ccccc3c2=O)cc1Cl	Mdm2-MdmX inh 88 | Mdm2 MdmX conf inactive
Nc1n[nH]c(N)c1N=Nc1cccc(C(F)(F)F)c1	none
O=C(Nc1ccccc1)c1ccc(Nc2c([N+](=O)[O-])cc([N+](=O)[O-])c3ccccc23)cc1	none
CC(OC(=O)c1cc(=O)c2cc(Cl)ccc2o1)C(=O)N1CCCC1 (configuration not stated)	none (no result: VIM-2 inhibitor, IMP-1 inhibitor, aSyn UTR inh)
Nc1c(S(=O)(=O)c2ccccc2)c2nc3ccccc3nc2n1/N=C/c1cccc(O)c1	Mdm2-MdmX inh 67 | Mdm2 MdmX conf inactive
Cc1cccc(C)c1NC(=O)CN(C)C(=O)c1ccc(COc2ccccc2)cc1	none
CCOC(=O)C(=CNc1ccc(S(N)(=O)=O)cc1)C(=O)OCC	none
Cc1ccc(Sc2c([N+](=O)[O-])c(=O)n(C)c3ccccc23)cc1	Mdm2-MdmX inh 51 | Mdm2 MdmX conf inactive
Clc1cccc(OCCN2CCN(CCOc3cccc(Cl)c3)CC2)c1	Mdm2-MdmX inh 69 | Mdm2 MdmX conf inactive
CSc1ccc(C(=O)C2CCCN(C(=O)CN3CCOC3=O)C2)cc1 (configuration not stated)	none
COc1ccc(CN(C)C(=O)c2ccc3c(=O)n4c(nc3c2)CCC4)c(OC)c1	none (no result: VIM-2 inhibitor, IMP-1 inhibitor)
COc1cc(/C=C/C(=O)N2CCC=CC2=O)cc(OC)c1OC	Mdm2-MdmX inh 100 (no result: VIM-2 inhibitor, IMP-1 inhibitor, aSyn UTR inh) | Mdm2 MdmX conf 63 | Full FLuc ctr inactive
CCCSc1nc2c(cnn2-c2ccc(F)cc2)c(=O)[nH]1	none
Cc1cc(C)n(-c2nc(NCCN(C)C)c3c4c(sc3n2)COC(C)(C)C4)n1	Mdm2-MdmX inh 65.3 | Mdm2 MdmX conf inactive | Full FLuc ctr 62.9
CNS(=O)(=O)c1cn(CC(=O)NCc2ccc(N(C)C)cc2)cc1S(=O)(=O)NC	none
Cc1cccc(N2CCCn3c2nc2c3c(=O)[nH]c(=O)n2C)c1	none
Cc1ccc2nc(NC(=O)c3ccc(-c4nc5ccccc5s4)s3)sc2c1	Mdm2-MdmX inh 98 (no result: aSyn UTR inh) | Mdm2 MdmX conf 46 | Full FLuc ctr 84
O=C(O)c1cccc(Nc2ncnc3ccccc23)c1	none
CC(=O)Nc1ccc(NC(=O)CCCCCn2nnc3ccccc3c2=O)cc1	none
O=c1oc2ccccc2c2oc3cc(O)c(O)cc3c12	none
COc1ccc(C2=Nn3c(nnc3-c3ccccc3C(F)(F)F)SC2)cc1OC1CCOC1 (configuration not stated)	none (no result: VIM-2 inhibitor, IMP-1 inhibitor, aSyn UTR inh)
COc1ccc(OC)c(Nc2nc(NCCC(C)C)nc(N)c2[N+](=O)[O-])c1	none
CCn1c(-c2ccc(C)cc2)n[nH]c1=S	none
